ChEMBL document CHEMBL1287725, “N-(8-(3-ethynylphenoxy)octyl-1-deoxynojirimycin suppresses growth and migration of human lung cancer cells” (Bioorg Med Chem Lett, 2010)
pIC50: −log10 of the molar value. Activity calls are given as the source filed them. No cut-off for these calls is given here.

How the values were obtained:
A549 [1] = assay: Antiproliferative activity against human A549 cells after 72 hrs by MTT assay; assay type: functional, cell-based; conditions: A549, 72 h
Procedure, shortened: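 A549 cells (2.5 x 10^3/well) in F12K with 10% FBS, seeded overnight, then exposed to a range of doses for 72 h. MTT was added to a final 0.5 mg/ml for 3 h. Formazan was dissolved in DMSO and absorbance read. Triplicates, three experiments; IC50 given as mean of three experiments.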

A549 [2] = assay: Inhibition of human A549 cell migration at 100 uM after 24 hrs by wound-healing assay; assay type: functional, cell-based
Procedure, shortened: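 Confluent A549 monolayers (3 x 10^4 cells seeded overnight, F12K/10% FBS) were scratched with a 200 µl pipette tip and washed. They were incubated at 37 °C in 10% FBS F12K with or without compound, and migration into the wound was photographed at 0 and 24 h.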

A549 [3] = assay: Effect on surface oligosaccharide expression in human A549 cells assessed as inhibition of binding of L-PHA-[…] to cell surface at 50 uM after 24 hrs by flow cytometry; assay type: functional, cell-based
A549 [4] = assay: Cell cycle arrest in human A549 cells assessed as accumulation at G1 phase at 50 uM after 24 hrs using propidium iodide staining by flow cytometry relative to control; assay type: functional
Procedure, shortened: (§1)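 A549 cells were seeded overnight in F12K/10% FBS, then treated 24 h. They were harvested with trypsin-EDTA, fixed in 70% ethanol at −20 °C for at least 2 h, and treated with RNase A 200 µg/ml at 25 °C for 30 min. Staining was with propidium iodide 50 µg/ml for 30 min at 4 °C. 10,000 nuclei per sample were scored by flow cytometry for G1, S and G2/M percentages. Triplicate, repeated three times.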

A549 [5] = assay: Cell cycle arrest in human A549 cells assessed as accumulation at G2/M phase at 50 uM after 24 hrs using propidium iodide staining by flow cytometry relative to control; assay type: functional; procedure, shortened: as §1
A549 [6] = assay: Cell cycle arrest in human A549 cells assessed as accumulation at S phase at 50 uM after 24 hrs using propidium iodide staining by flow cytometry relative to control; assay type: functional; procedure, shortened: as §1
A549 [7] = assay: Induction of apoptosis in human A549 cells at 50 uM after 24 to 72 hrs using annexin V and propidium iodide staining by flow cytometry; assay type: functional, cell-based
Procedure, shortened: (§2)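 A549 cells were seeded and, the next day, treated in complete medium at 0, 50 or 100 µM for 24, 48 and 72 h. Cells were collected and washed twice with DPBS, then stained with an annexin V-FITC/propidium iodide kit. Annexin V-positive cells were quantified by flow cytometry. Triplicate, repeated three times.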

A549 [8] = assay: Induction of apoptosis in human A549 cells at 100 uM after 24 to 72 hrs using annexin V and propidium iodide staining by flow cytometry; assay type: functional, cell-based; procedure, shortened: as §2
A549 [9] = assay: Induction of apoptosis in human A549 cells assessed as increased mitochondrial membrane depolarization at 100 uM after 48 hrs using JC-1 dye by flow cytometry; assay type: functional, cell-based
Procedure, shortened: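 After 48 h exposure, A549 cells were harvested and stained with JC-1. The red-to-green fluorescence shift (green/red ratio) was measured by flow cytometry as mitochondrial depolarisation. Mean ± SD, n=3.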

A549 [10] = assay: Inhibition of human A549 cell migration assessed as prevention of actin stress fibre formation at 100 uM after 24 hrs by TRITC-phalloidin staining; assay type: functional, cell-based
Procedure, shortened: (§3)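 A549 cells on glass coverslips were seeded overnight, then exposed 24 h. They were fixed with 4% paraformaldehyde, permeabilised with 0.1% Triton X-100, blocked with 1% BSA, and stained 60 min with TRITC-phalloidin for F-actin. Stress fibres were examined by confocal microscopy (100x oil). Repeated three times.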

A549 [11] = assay: Inhibition of human A549 cell migration assessed as disruption of actin assembly at 100 uM after 24 hrs by TRITC-phalloidin staining; assay type: functional, cell-based; procedure, shortened: as §3
A549 [12] = assay: Cell cycle arrest in human A549 cells assessed as accumulation at G1 phase at 100 uM after 24 hrs using propidium iodide staining by flow cytometry relative to control; assay type: functional; procedure, shortened: as §1
A549 [13] = assay: Cell cycle arrest in human A549 cells assessed as accumulation at G2/M phase at 100 uM after 24 hrs using propidium iodide staining by flow cytometry relative to control; assay type: functional; procedure, shortened: as §1
A549 [14] = assay: Cell cycle arrest in human A549 cells assessed as accumulation at S phase at 100 uM after 24 hrs using propidium iodide staining by flow cytometry relative to control; assay type: functional; procedure, shortened: as §1

| pIC50 (A549 [1]) | SMILES | inhibition (A549 [2]) | inhibition (A549 [3]) | Activity (A549 [4]) [%] | Activity (A549 [5]) [%] | Activity (A549 [6]) [%] | Activity (A549 [7]) | Activity (A549 [8]) | Activity (A549 [9]) | inhibition (A549 [10]) | inhibition (A549 [11]) | Activity (A549 [12]) [%] | Activity (A549 [13]) [%] | Activity (A549 [14]) [%] |
| --- | --- | --- | --- | --- | --- | --- | --- | --- | --- | --- | --- | --- | --- | --- |
| < 3.00 | C#Cc1cccc(OC)c1 | inactive | – | – | – | – | – | – | – | – | – | – | – | – |
| < 3.00 | OC[C@H]1NC[C@H](O)[C@@H](O)[C@@H]1O [DUVOGLUSTAT] | inactive | Active | – | – | – | – | – | – | – | – | – | – | – |
| 4.29 | C#Cc1cccc(OCCCCCCCCN2C[C@H](O)[C@@H](O)[C@H](O)[C@H]2CO)c1 | Active | Active | 77.69 | 9.97 | 13.93 | Active | Active | Active | Active | Active | 89.1 | 5.44 | 4.85 |
